Source: ChEMBL document CHEMBL1124816, “Effect of structure on potency and selectivity in 2,6-disubstituted 4-(2-arylethenyl)phenol lipoxygenase inhibitors” (J Med Chem, 1990)

Tests used:
[1] = target: T1, Polyunsaturated fatty acid 5-lipoxygenase (Homo sapiens, UniProt P09917); assay: Inhibition of human neutrophil 5-lipoxygenase
T1 sequence (P09917 whole entry): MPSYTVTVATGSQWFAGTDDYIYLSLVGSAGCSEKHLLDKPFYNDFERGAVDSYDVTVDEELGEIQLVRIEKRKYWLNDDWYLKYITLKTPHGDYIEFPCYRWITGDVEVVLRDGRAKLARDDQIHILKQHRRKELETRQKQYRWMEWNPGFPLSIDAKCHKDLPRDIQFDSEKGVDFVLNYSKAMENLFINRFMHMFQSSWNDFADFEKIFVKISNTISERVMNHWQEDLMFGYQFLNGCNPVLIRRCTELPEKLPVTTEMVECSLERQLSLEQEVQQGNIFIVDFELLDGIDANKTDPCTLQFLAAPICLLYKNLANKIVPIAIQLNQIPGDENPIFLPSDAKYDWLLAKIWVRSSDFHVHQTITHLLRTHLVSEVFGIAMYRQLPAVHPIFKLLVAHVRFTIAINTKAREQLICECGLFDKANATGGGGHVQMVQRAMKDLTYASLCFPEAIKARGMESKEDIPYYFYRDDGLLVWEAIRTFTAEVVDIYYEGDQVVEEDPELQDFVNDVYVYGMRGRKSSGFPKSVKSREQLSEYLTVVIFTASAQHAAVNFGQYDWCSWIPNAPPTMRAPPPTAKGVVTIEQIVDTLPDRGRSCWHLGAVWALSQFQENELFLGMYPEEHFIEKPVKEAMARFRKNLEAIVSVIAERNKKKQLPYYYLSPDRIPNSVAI

Cavia porcellus [2] = assay: Inhibition of antigen-induced leukotriene-mediated bronchoconstriction in conscious guinea pig at the dose of 30mg/Kg, ip.; type: functional
Outline: (§1)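 Male Hartley guinea pigs (250–300 g), actively ovalbumin-sensitized, fasted 18 h, anesthetized, pleural pressure transducer fitted. Dosed 60 min before aerosolized ovalbumin challenge with pyrilamine (10 mg/kg ip), indomethacin (10 mg/kg ip) and test agent (ip as 5% Tween 80 suspension). Head-out plethysmography after recovery; Cdyn mean change from baseline over 5–15 min post-challenge vs controls; 5–10 animals per dose; Dunnett's test.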

Cyclooxygenase [3] = target: T2, Cyclooxygenase (Homo sapiens, UniProt P35354+P23219); assay: Inhibition of human platelet Prostaglandin G/H synthase
[4] = target: T3, Polyunsaturated fatty acid 5-lipoxygenase (Homo sapiens) (UniProt P09917); assay: Inhibition of lipoxygenase at the concentration of 0.1 uM
T3 sequence (whole entry): T1 sequence (P09917 whole entry)
Outline: (§2)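 5-LO activity measured in human peripheral blood leukocytes. Percent inhibition at a single test concentration is compared with untreated control, with significance by ANOVA and Tukey's multiple comparisons test (p < 0.05).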

[5] = target: T3, Polyunsaturated fatty acid 5-lipoxygenase (Homo sapiens); assay: Inhibition of lipoxygenase at the concentration of 1 uM; outline: as §2
[6] = (§3) Inhibition of human platelet Prostaglandin G/H synthase at the concentration of 10 uM
Outline: (§4)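 CO activity measured in human platelets. Percent inhibition at a single test concentration is compared with untreated control, with significance by ANOVA and Tukey's multiple comparisons test (p < 0.05).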

Cyclooxygenase [7] = target: T2, Cyclooxygenase; assay: (§5) Inhibition of human platelet Prostaglandin G/H synthase at the concentration of 1 uM; outline: as §4
Cavia porcellus [8] = organism: Cavia porcellus; assay: Inhibition of cell influx (total cells) in guinea pig; type: functional
Outline: (§6)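 Male Hartley guinea pigs (250–300 g), ovalbumin-sensitized, fasted, pretreated 60 min before challenge with pyrilamine (10 mg/kg ip), indomethacin (10 mg/kg ip) and test agent (ip as 5% Tween 80 suspension). Challenged with aerosolized ovalbumin; 4 h later anesthetized and exsanguinated for late-phase inflammatory cell influx counts (total cells, PMN).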

Cavia porcellus [9] = assay: Inhibition of antigen-induced ileukotriene-mediated bronchoconstriction in conscious guinea pig at the dose of 300mg/Kg, po.; type: functional
Cavia porcellus [10] = assay: Inhibition of antigen-induced leukotriene-mediated bronchoconstriction in conscious guinea pig at the dose of 100mg/Kg, po.; type: functional
Cavia porcellus [11] = assay: Inhibition of antigen-induced leukotriene-mediated bronchoconstriction in conscious guinea pig at the dose of 30mg/Kg, po.; type: functional
Cavia porcellus [12] = assay: Inhibition of antigen-induced leukotriene-mediated bronchoconstriction in conscious guinea pigat the dose of 100mg/Kg, ip; type: functional; outline: as §1
Cavia porcellus [13] = organism: Cavia porcellus; assay: Inhibition of cell influx (PMN) in guinea pig; type: functional; outline: as §6
Cavia porcellus [14] = assay: Inhibition of antigen-induced leukotriene-mediated bronchoconstriction in conscious guinea pig at the dose of 30mg/Kg, ip; type: functional; outline: as §1
[15] = target: T3, Polyunsaturated fatty acid 5-lipoxygenase (Homo sapiens); assay: Inhibition of human neutrophil 5-lipoxygenase at the concentration of 0.1 uM; outline: as §2
[16] = target: T3, Polyunsaturated fatty acid 5-lipoxygenase (Homo sapiens); assay: (§7) Inhibition of human neutrophil 5-lipoxygenase at the concentration of 1 uM; outline: as §2
Cyclooxygenase [17] = target: T2, Cyclooxygenase; assay: as §3; type: functional; outline: as §4
Cyclooxygenase [18] = target: T2, Cyclooxygenase; assay: as §5; type: functional; outline: as §4
Cavia porcellus [19] = assay: Inhibition of antigen-induced leukotriene-mediated bronchoconstriction in conscious guinea pig at the dose of 10mg/Kg, ip; type: functional; outline: as §1
[20] = target: T3, Polyunsaturated fatty acid 5-lipoxygenase (Homo sapiens); assay: as §7; type: functional; outline: as §2

Structure (SMILES)	IC50 [1] [nM]	IC50 (Cyclooxygenase [3]) [nM]	inhibition [4] [%]	inhibition [5] [%]	inhibition [6] [%]	inhibition (Cyclooxygenase [7]) [%]	further results
Cc1cccc(/C=C/c2cc(C)c(O)c(C)c2)c1	130	2500	–	–	–	–	inhibition in vivo at 30 mg/kg (Cavia porcellus [2]): 49%
CCc1cc(/C=C/c2ccc(C)cc2)cc(CC)c1O	< 1000	< 10000	21	91	73	35	–
CC(C)(C)c1cc(/C=C/c2cccnc2)cc(C(C)(C)C)c1O	1700	–	–	–	–	–	Inhibition (Cavia porcellus [8]): 0%; inhibition in vivo at 300 mg/kg (Cavia porcellus [9]): 7.7%; inhibition in vivo at 100 mg/kg (Cavia porcellus [10]): -2%; inhibition in vivo at 30 mg/kg (Cavia porcellus [11]): -24%; inhibition in vivo at 100 mg/kg (Cavia porcellus [12]): 10%; Inhibition (Cavia porcellus [13]): 0%
Cc1cc(/C=C/c2cc(F)cc(F)c2)cc(C)c1O	< 1000	1000	6	81	74	50	–
Cc1cc(/C=C/c2ccccc2C(F)(F)F)cc(C)c1O	< 1000	< 1000	14	94	72	76	–
CCCc1cc(/C=C/c2cccs2)cc(OC)c1O	86	1300	–	–	–	–	Inhibition (Cavia porcellus [8]): 77%; inhibition in vivo at 30 mg/kg (Cavia porcellus [14]): 57%; Inhibition (Cavia porcellus [13]): 54%
COc1ccc(/C=C/c2cc(C)c(O)c(C)c2)cc1	91	1500	–	–	–	–	inhibition in vivo at 30 mg/kg (Cavia porcellus [14]): 28%
Cc1cc(/C=C/c2ccncc2)cc(C)c1O	1000	> 10000	1	51	17	0	–
CCc1cc(/C=C/c2cccnc2)cc(CC)c1O	< 1000	< 10000	–	–	–	–	inhibition [15]: 36%; inhibition [16]: 86%; inhibition (Cyclooxygenase [17]): 82%; inhibition (Cyclooxygenase [18]): 20%
Cc1cc(/C=C/c2c(F)cccc2F)cc(C)c1O	< 1000	< 1000	12	96	94	73	–
Cc1cc(/C=C/c2ccc(F)cc2F)cc(C)c1O	< 1000	710	25	100	–	–	–
Cc1cc(/C=C/c2ccc3ccccc3c2)cc(C)c1O	< 1000	< 10000	16	61	66	37	–
CCc1cc(/C=C/c2cccs2)cc(OC)c1O	90	1400	–	–	–	–	inhibition in vivo at 30 mg/kg (Cavia porcellus [14]): 51%
CCCC/C(=C\c1cc(C)c(O)c(C)c1)c1ccc(F)cc1	< 1000	1000	17	93	86	52	–
Cc1ccc(/C=C/c2cc(C)c(O)c(C)c2)cc1	290	3200	–	–	–	–	inhibition in vivo at 30 mg/kg (Cavia porcellus [2]): 59%
Cc1cc(/C=C/c2csc3ccccc23)cc(C)c1O	< 1000	400	13	87	–	–	–
COc1cc(/C=C/c2cccs2)cc(C)c1O	86	3100	–	–	–	–	inhibition in vivo at 30 mg/kg (Cavia porcellus [14]): 41%
Cc1cc(/C=C/c2ccc(C(C)C)cc2)cc(C)c1O	> 1000	1400	11	30	–	–	–
Cc1cc(/C=C/c2cccs2)cc(C)c1O	54	780	–	–	–	–	Inhibition (Cavia porcellus [8]): 78%; inhibition in vivo at 10 mg/kg (Cavia porcellus [19]): 34.5%; inhibition in vivo at 30 mg/kg (Cavia porcellus [14]): 70.3%; Inhibition (Cavia porcellus [13]): 95%
Cc1cc(/C=C/c2ccc(F)cc2)cc(C)c1O [ENOFELAST]	120	1300	–	–	–	–	inhibition in vivo at 30 mg/kg (Cavia porcellus [2]): 43%
CC(C)(C)c1cc(/C=C/c2ccc(F)cc2)cc(C(C)(C)C)c1O	> 1000	610	24	18	–	–	–
Cc1cc(/C=C/c2ccccc2C(=O)O)cc(C)c1O	> 1000	> 10000	–	–	25	16	inhibition [20]: 12%
Cc1cc(/C=C/c2ccccc2Br)cc(C)c1O	< 1000	< 1000	26	94	91	84	–
Cc1cc(/C=C/c2ccsc2)cc(C)c1O	45	< 10000	–	–	96	38	inhibition in vivo at 30 mg/kg (Cavia porcellus [14]): 26%
Cc1cc(/C=C/c2cccc3ccccc23)cc(C)c1O	< 1000	–	27	94	–	–	–
